Measured values taken from the RNAGym collection of RNA variant scans (doi:10.1038/s41586-018-0170-7).

B1: tRNA (parent)
chain: GUUCCGUUGGCGUAAUGGUAACGCGUCUCCCUCCUAAGGAGAAGACUGCGGGUUCGAGUCCCGUACGGAACG

Variants of: B1
Test: yeast fitness, log relative to wild type (ln ratio); higher = fitter; tRNA-Arg(CCU), competitive growth, 37 C, 1 M NaCl
Procedure, shortened: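 In BY4742 missing the chromosomal gene, a combinatorial tRNA-Arg(CCU) variant library was maintained on a HIS3 centromeric plasmid. Selection ran ~6.5 generations (~26.5 h) in SC-HIS 1M NaCl at 37 °C, following 4 generations in SC-HIS at 30 °C, with three outputs per input and variant counts by 125 bp paired-end Illumina sequencing. Fitness is the natural log of a genotype's generations relative to the wild type's, with generations taken as inverse-variance-weighted, OD-scaled log2 output/input frequency.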

Variant	yeast fitness (ln)
G1A G6A C27U A43C A69G A70G	-0.0719
G1A G6A C27U C46U A69G C71U	-0.238
G1A G6A A43C C66U A69G C71U	-0.811
G1A C46U C66U A70G C71U	-0.493
G1A G6A C27U C66A C71U	-0.224
G1A C66A A69G A70G C71U	-0.158
G1A C46U A69G A70U C71U	-0.359
G1A C46U A70U C71U	-0.0276
G1A G6A A43C C46U	-0.0957
G1A C27U C46U A69G A70G C71U	-0.16
G1A C27U A69G C71U	-0.0706
G1A C27U C46U C66A A69G A70G C71U	-0.193
G1A G6A A43C C46U C66U A69G C71U	-0.252
G1A C66U A70U	-0.105
G1A C66U A70G	-0.107
G1A C27U C66U A69G A70U	-0.295
G1A C27U C66U A69G A70G	-0.211
G1A C27U C46U C66U A69G A70G	-0.251
G1A C27U C46U C66U A69G A70U	-0.286
G1A C27U C46U A69G A70U C71U	-0.301
G1A C27U A43C C66U A69G C71U	-0.343
G1A C46U A70U	-0.0349
G1A C46U A70G	-0.226
G1A G6A A43C C66U A69G A70G C71U	-0.245

Variant	yeast fitness (ln)
G1A G6A C27U A43C C46U C66U A69G A70U C71U	-0.477
G1A G6A C27U A43C C46U A69G A70G C71U	-0.374
G1A C27U C46U C66A A70G C71U	-0.187
G1A C46U C66U A70G	-0.104
G1A C46U C66U A70U	-0.201
G1A C27U A43C C71U	-0.0801
G1A C27U C66A A70G C71U	-0.346
G1A G6A C27U A43C C46U C66U	-0.131
G1A C27U A43C A70U C71U	-0.269
G1A G6A C27U C66A A70U C71U	-0.292
G1A C27U A43C A70G	-0.173
G1A C27U A43C A70U	-0.329
G1A C27U C71U	-0.0389
G1A G6A C27U A43C A69G C71U	-0.598
G1A C66U A69G A70U	-0.174
G1A C66U A69G A70G	-0.176
G1A G6A C27U C66A A70U	-0.139
G1A G6A C27U C46U C66A A70G	-0.285
G1A C27U A43C C66A A70U C71U	-0.423
G1A G6A C27U A43C C46U C66A A70U C71U	-0.209
G1A C71U	-0.0163
G1A C27U C46U C71U	-0.0338
G1A C27U A43C C46U C66A A69G A70G	-0.189
G1A C27U A43C C46U C66A A69G A70U	-0.352

Variant	yeast fitness (ln)
G1A G6A C27U A43C C66A A70G C71U	-0.267
G1A G6A A43C C46U C66A C71U	-0.26
G1A G6A C27U A43C A70G C71U	-0.351
G1A G6A C27U A43C C46U C66U A70G C71U	-0.338
G1A G6A C27U A43C C46U A69G A70U C71U	-0.399
G1A G6A A43C	-0.204
G1A C27U A43C C46U C66A A70G	-0.248
G1A C27U A43C C46U C66A A70U	-0.155
G1A C27U A43C C46U A69G A70G	-0.183
G1A C27U A43C C46U A69G A70U	-0.324
G1A C66U A70G C71U	-0.287
G1A G6A A43C C46U C66U C71U	-0.0152
G1A C27U C66U A70U C71U	-0.342
G1A G6A C27U C46U	-0.143
G1A G6A C27U C66U A69G A70G	-0.386
G1A G6A C27U C66U A69G A70U	-0.324
G1A G6A C27U A43C C71U	-0.213
G1A C27U C46U A70G	-0.175
G1A C27U C46U A70U	-0.088
G1A G6A C27U C46U A69G A70G	-0.224
G1A G6A C27U C46U A69G A70U	-0.24
G1A C27U C46U C66A A69G A70U C71U	-0.411
G1A G6A A43C A70G	-0.12
G1A G6A A43C A70U	-0.221

Variant	yeast fitness (ln)
G1A C46U A70G C71U	-0.0168
G1A G6A C27U A43C C46U	-0.233
G1A G6A A43C C66U	-0.195
G1A G6A A69G C71U	-0.146
G1A G6A C27U A43C C66U C71U	-0.505
G1A C27U C46U C66A A69G A70G	-0.248
G1A C27U C46U C66A A69G A70U	-0.179
G1A G6A C27U C46U C71U	-0.253
G1A G6A C27U A43C C46U A69G C71U	-0.268
G1A G6A A43C C66U A69G A70U C71U	-0.402
G1A G6A C27U C46U C66U A70U	-0.198
G1A G6A C27U C46U C66U A70G	-0.236
G1A G6A C27U A43C C46U C66U A70U C71U	-0.413
G1A C27U C66A A70U C71U	-0.243
G1A C27U A43C C46U C66U A70G	-0.226
G1A C27U A43C C46U C66U A70U	-0.173
G1A G6A A43C C66U A69G A70G	-0.253
G1A C27U A43C C66A A70G	-0.173
G1A C27U A43C C66A A70U	-0.136
G1A G6A C27U A43C C46U A70G	-0.285
G1A G6A C27U A43C C46U A70U	-0.201
G1A C46U C66A A69G A70G C71U	-0.178
G1A C46U A69G A70U	-0.0206
G1A C46U A69G A70G	-0.127

Variant	yeast fitness (ln)
G1A G6A A43C C66A A70G C71U	-0.297
G1A C46U C66U A69G A70G C71U	-0.158
G1A C27U A43C C66A A69G A70G C71U	-0.427
G1A C27U A43C C46U C66A A70U C71U	-0.359
G1A C27U C46U C66U A69G C71U	-0.311
G1A G6A A43C C46U C66A A69G A70G C71U	-0.261
G1A C27U A43C C46U C66U C71U	-0.219
G1A G6A C27U A43C A70U C71U	-0.314
G1A G6A A43C C46U C71U	-0.145
G1A C27U A43C A70G C71U	-0.426
G1A C46U C66U C71U	-0.0203
G1A G6A A69G A70G	-0.104
G1A G6A A69G A70U	-0.166
G1A G6A C27U A43C C46U C66A A70G C71U	-0.293
G1A C27U C46U C66U A70U	-0.154
G1A C27U C46U C66U A70G	-0.157
G1A C27U A43C C66U	-0.242
G1A G6A C27U A70U C71U	-0.23
G1A G6A C27U A43C A69G A70G C71U	-0.33
G1A G6A A43C C46U C66U	-0.295
G1A G6A C27U A69G A70G	-0.342
G1A G6A C27U A69G A70U	-0.353
G1A C27U C66U A69G A70U C71U	-0.364
G1A G6A A43C C46U C66U A70G C71U	-0.338

Variant	yeast fitness (ln)
G1A G6A A43C C46U C66A A70U C71U	-0.171
G1A C46U C66U	-0.118
G1A C46U C66A	0.0129
G1A G6A C27U A43C C46U C66U A69G A70U	-0.471
G1A G6A C27U A43C C46U C66U A69G A70G	-0.309
G1A C46U C66U A70U C71U	-0.214
G1A G6A C27U C46U A69G A70G C71U	-0.316
G1A C46U C71U	-0.01
G1A G6A A43C C46U C66U A69G A70G C71U	-0.274
G1A G6A C27U C66U	-0.283
G1A C27U A43C C46U C66U A69G A70U C71U	-0.448
G1A C46U C66U A69G A70U	-0.162
G1A C46U C66U A69G A70G	-0.134
G1A G6A A70G	-0.156
G1A G6A A70U	-0.0929
G1A C27U A69G	-0.295
G1A G6A A43C C66U A70U C71U	-0.405
G1A C27U C66U	-0.206
G1A C27U C66A	-0.123
G1A G6A C27U A43C C66U A69G A70G	-0.383
G1A C27U C46U A70U C71U	-0.178
G1A G6A C27U A43C C46U A69G A70U	-0.259
G1A G6A C27U A43C C46U A69G A70G	-0.265
G1A G6A C27U A43C A70G	-0.21

Variant	yeast fitness (ln)
G1A G6A C27U A43C A70U	-0.3
G1A C46U C66U A69G A70U C71U	-0.353
G1A C27U A43C C46U C66U A69G C71U	-0.361
G1A C27U C46U C66A C71U	-0.148
G1A C27U A69G A70U	-0.216
G1A C27U A69G A70G	-0.215
G1A C46U C66A A70U	-0.0792
G1A C46U C66A A70G	-0.0981
G1A G6A A43C C46U A70G C71U	-0.214
G1A C27U C46U C66U A70U C71U	-0.283
G1A C46U A69G	-0.238
G1A C27U A43C C46U C66U A70G C71U	-0.299
G1A C27U C66A A70G	-0.212
G1A C27U C66A A70U	-0.132
G1A C46U C66A A70U C71U	-0.171
G1A G6A C27U C46U C66U A69G C71U	-0.132
G1A C27U C66U A69G A70G C71U	-0.361
G1A G6A C27U C46U C66U C71U	-0.0279
G1A C27U A43C C46U A69G A70G C71U	-0.336
G1A G6A A43C A70U C71U	-0.218
G1A G6A C27U A43C C46U A70G C71U	-0.315
G1A G6A C27U A69G A70G C71U	-0.344
G1A G6A C27U	-0.134
